Results reported in ChEMBL document CHEMBL1138950, “Benzimidazole derivatives bearing substituted biphenyls as hepatitis C virus NS5B RNA-dependent RNA polymerase inhibitors: structure-activity relationship studies and identification of a potent and highly selective inhibitor JTK-109” (J Med Chem, 2006).

Tests used:
[1] = biological target: RNA-directed RNA polymerase (Hepacivirus hominis, UniProt O39930); experiment: Inhibition of HCV 1b BK six His-tagged C-terminal truncated 544 amino acid NS5B RNA dependent RNA polymerase; design: species or system Hepatitis C virus subtype 1b
RNA-directed RNA polymerase, sequence (O39930 whole entry, the tested form may be a part): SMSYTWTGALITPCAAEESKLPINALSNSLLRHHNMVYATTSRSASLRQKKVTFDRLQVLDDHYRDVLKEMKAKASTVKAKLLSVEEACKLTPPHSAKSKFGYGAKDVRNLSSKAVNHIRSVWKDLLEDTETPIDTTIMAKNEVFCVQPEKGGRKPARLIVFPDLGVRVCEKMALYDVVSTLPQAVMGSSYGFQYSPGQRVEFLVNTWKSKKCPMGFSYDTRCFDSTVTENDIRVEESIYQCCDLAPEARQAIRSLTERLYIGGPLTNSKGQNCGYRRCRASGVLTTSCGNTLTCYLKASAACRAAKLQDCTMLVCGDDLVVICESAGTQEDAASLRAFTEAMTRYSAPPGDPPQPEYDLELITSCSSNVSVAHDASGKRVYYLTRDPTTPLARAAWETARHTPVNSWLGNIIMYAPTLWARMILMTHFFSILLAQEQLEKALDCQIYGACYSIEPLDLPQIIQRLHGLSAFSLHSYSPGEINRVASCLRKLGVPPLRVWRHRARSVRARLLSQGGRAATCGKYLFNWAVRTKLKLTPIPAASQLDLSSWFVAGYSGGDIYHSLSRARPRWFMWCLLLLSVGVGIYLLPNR
Method in brief: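 HCV genotype 1b (BK) NS5B lacking 47 C-terminal residues, His6-tagged, E. coli-expressed; 7 nM enzyme with 5 µg HCV 3′X RNA template-primer, 50 µM each ATP/GTP/CTP, 2 µM UTP plus [3H]-UTP; pH 7.5 Tris, 5 mM MgCl2. Compounds in DMSO (5% final). 60 min at 25 °C; TCA-precipitable radioactivity read. Triplicate, mean of three experiments.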

Hepatitis C virus = experiment: Inhibition of HCV subgenomic RNA replication in Huh5-2 cells after 48 hrs by replicon assay; type: functional, organism-based, Hepacivirus hominis; details: Huh-5-2, 48 h
Method in brief: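 Huh-5-2 cells (Huh-7-derived, genotype 1b subgenomic replicon with luciferase reporter) seeded at 5 × 10^3 per well in DMEM with 10% FBS, 37 °C, 5% CO2; compounds added next day, 48 h exposure; luciferase activity read. EC50 is the concentration reducing replication by 50%. Triplicate, mean of three experiments.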

Huh-5-2 = experiment: Viability of Huh5-2 cells by MTT assay; type: functional; details: Homo sapiens
[2] = Therapeutic index, CC50 for viability of Huh5-2 cells/EC50 for inhibition of HCV subgenomic RNA replication; type: cell-based, Huh-5-2; details: human, read-out: Ratio CC50/EC50
[3] = Plasma concentration in rat at 30 mg/kg, po after 1 hr; type: ADME, organism-based; design: dose 30 mg/kg, route oral
Method in brief: (§1)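 Rats dosed orally at 30 mg/kg; plasma sampled at 1 and 2 h; n = 2 or 3.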

[4] = Plasma concentration in rat at 30 mg/kg, po after 2 hrs; type: ADME, organism-based; design: dose 30 mg/kg, route oral; method in brief: as §1

Compound	IC50 [1] [nM]	EC50 (Hepatitis C virus) [nM]	CC50 (Huh-5-2) [nM]	selectivity ratio [2]	concentration at 1 h [3] [nM]	concentration at 2 h [4] [nM]
NC(=O)c1ccc(-c2ccc(Cl)cc2COc2ccc(-c3nc4cc(C(=O)O)ccc4n3C3CCCCC3)cc2)cc1	69	2500	> 50000	–	–	–
CC(=O)N(c1ccc(-c2ccc(Cl)cc2)c(COc2ccc(-c3nc4cc(C(=O)O)ccc4n3C3CCCCC3)c(F)c2)c1)C(C)C	21	160	20000	125	1100	700
O=C(O)c1ccc2c(c1)nc(-c1ccc(OCc3cc(Cl)ccc3-c3ccccc3)cc1)n2C1CCCCC1	200	3700	25000	–	–	–
CCCNC(=O)c1ccc(-c2ccc(Cl)cc2)c(COc2ccc(-c3nc4cc(C(=O)O)ccc4n3C3CCCCC3)c(F)c2)c1	21	380	24000	63	1300	600
O=C(O)c1ccc2c(c1)nc(-c1ccc(OCc3ccccc3-c3ccccc3)c(F)c1)n2C1CCCCC1	380	–	–	–	–	–
CC(C)C(=O)N(C)c1ccc(-c2ccc(Cl)cc2)c(COc2ccc(-c3nc4cc(C(=O)O)ccc4n3C3CCCCC3)c(F)c2)c1	32	350	22000	63	1900	1100
O=C(O)c1ccc2c(c1)nc(-c1ccc(OCc3cc(C(=O)NCCO)ccc3-c3ccc(Cl)cc3)cc1F)n2C1CCCCC1	21	940	26000	28	–	–
CN(C)c1ccc(-c2ccc(Cl)cc2)c(COc2ccc(-c3nc4cc(C(=O)O)ccc4n3C3CCCCC3)cc2)c1	63	2600	30000	12	–	–
O=C(O)c1ccc2c(c1)nc(-c1ccc(OCc3cccnc3-c3ccc(Cl)cc3)cc1)n2C1CCCCC1	53	1200	> 50000	> 41	–	–
CCN(C(C)=O)c1ccc(-c2ccc(Cl)cc2)c(COc2ccc(-c3nc4cc(C(=O)O)ccc4n3C3CCCCC3)c(F)c2)c1	19	140	25000	179	1500	800
O=C(O)c1ccc2c(c1)nc(-c1ccc(OCc3cc(Cl)ccc3-c3ccc(Cl)cc3)cc1)n2C1CCCCC1	50	3000	26000	13	–	–
O=C(O)c1ccc2c(c1)nc(-c1ccc(OCc3ccccc3-c3ccccc3)cc1Cl)n2C1CCCCC1	350	–	–	–	–	–
CC(C)NC(=O)c1ccc(-c2ccc(Cl)cc2)c(COc2ccc(-c3nc4cc(C(=O)O)ccc4n3C3CCCCC3)c(F)c2)c1	13	200	22000	110	1100	300
COc1ccc(-c2ccc(Cl)cc2)c(COc2ccc(-c3nc4cc(C(=O)O)ccc4n3C3CCCCC3)cc2)c1	37	1600	24000	15	–	–
Cc1ccc(-c2ccc(Cl)cc2COc2ccc(-c3nc4cc(C(=O)O)ccc4n3C3CCCCC3)cc2)cc1	98	3400	25000	–	–	–
CC(=O)c1ccc(-c2ccc(Cl)cc2)c(COc2ccc(-c3nc4cc(C(=O)O)ccc4n3C3CCCCC3)cc2)c1	18	340	24000	71	–	–
CC(=O)N(C)c1ccc(-c2ccc(Cl)cc2)c(COc2ccc(-c3nc4cc(C(=O)O)ccc4n3C3CCCCC3)c(F)c2)c1	16	150	26000	173	900	1100
CN(C)C(=O)Nc1ccc(-c2ccc(Cl)cc2)c(COc2ccc(-c3nc4cc(C(=O)O)ccc4n3C3CCCCC3)c(F)c2)c1	22	620	25000	40	–	–
O=C(O)c1ccc2c(c1)nc(-c1ccc(OCc3ccccc3-c3ccccc3)cc1F)n2C1CCCCC1	100	–	–	–	–	–
NS(=O)(=O)c1ccc(-c2ccc(Cl)cc2)c(COc2ccc(-c3nc4cc(C(=O)O)ccc4n3C3CCCCC3)cc2)c1	16	1500	27000	18	–	–
O=C(O)c1ccc2c(c1)nc(-c1ccc(OCc3cc(C(=O)N4CCCCC4)ccc3-c3ccc(Cl)cc3)cc1F)n2C1CCCCC1	18	270	24000	89	2200	700
CN(C)C(=O)c1ccc(COc2ccc(-c3nc4cc(C(=O)O)ccc4n3C3CCCCC3)cc2)c(-c2ccc(Cl)cc2)c1	32	840	25000	30	–	–

Compound	IC50 [1] [nM]	EC50 (Hepatitis C virus) [nM]	CC50 (Huh-5-2) [nM]	selectivity ratio [2]	concentration at 1 h [3] [nM]	concentration at 2 h [4] [nM]
O=C(O)c1ccc2c(c1)nc(-c1ccc(OCc3ccccc3-c3ccccc3)cc1C(F)(F)F)n2C1CCCCC1	930	–	–	–	–	–
N#Cc1ccc(-c2ccc(Cl)cc2)c(COc2ccc(-c3nc4cc(C(=O)O)ccc4n3C3CCCCC3)cc2)c1	41	820	23000	28	–	–
COc1ccc(-c2ccc(Cl)cc2COc2ccc(-c3nc4cc(C(=O)O)ccc4n3C3CCCCC3)cc2)cc1	100	2400	25000	–	–	–
O=C(O)c1ccc(-c2ccc(Cl)cc2)c(COc2ccc(-c3nc4cc(C(=O)O)ccc4n3C3CCCCC3)cc2)c1	24	> 10000	> 50000	–	–	–
COc1cc(OCc2ccccc2-c2ccccc2)ccc1-c1nc2cc(C(=O)O)ccc2n1C1CCCCC1	1100	–	–	–	–	–
N#Cc1ccc(-c2ccc(Cl)cc2COc2ccc(-c3nc4cc(C(=O)O)ccc4n3C3CCCCC3)cc2)cc1	55	1300	26000	–	–	–
CNC(=O)c1ccc(-c2ccc(Cl)cc2)c(COc2ccc(-c3nc4cc(C(=O)O)ccc4n3C3CCCCC3)c(F)c2)c1	12	360	25000	69	700	500
CN(C)C(=O)c1ccc(-c2ccc(Cl)cc2)c(COc2ccc(-c3nc4cc(C(=O)O)ccc4n3C3CCCCC3)cc2)c1	15	370	28000	76	–	–
NC(=O)c1ccc(-c2ccc(Cl)cc2)c(COc2ccc(-c3nc4cc(C(=O)O)ccc4n3C3CCCCC3)cc2)c1	13	790	26000	33	–	–
O=C(O)c1ccc2c(c1)nc(-c1ccc(OCc3ncccc3-c3ccc(Cl)cc3)cc1)n2C1CCCCC1	150	3900	25000	6	–	–
O=C(O)c1ccc2c(c1)nc(-c1ccc(OCc3cc(Cl)ccc3-c3cccnc3)cc1)n2C1CCCCC1	290	2600	–	–	–	–
CN(C)C(=O)c1ccc(-c2ccc(Cl)cc2)c(COc2ccc(-c3nc4cc(C(=O)O)ccc4n3C3CCCCC3)c(F)c2)c1	12	160	26000	163	1600	1800
Cc1nc(COc2ccc(-c3nc4cc(C(=O)O)ccc4n3C3CCCCC3)cc2)c(-c2ccc(Cl)cc2)s1	170	6300	31000	4.9	–	–
Cc1nc(-c2ccc(Cl)cc2)c(COc2ccc(-c3nc4cc(C(=O)O)ccc4n3C3CCCCC3)cc2)s1	90	2900	39000	13	–	–
O=C(O)c1ccc2c(c1)nc(-c1ccc(OCc3cc(C(=O)N4CCC(O)CC4)ccc3-c3ccc(Cl)cc3)cc1F)n2C1CCCCC1	14	380	26000	68	100	–
CNC(=O)c1ccc(-c2ccc(Cl)cc2)c(COc2ccc(-c3nc4cc(C(=O)O)ccc4n3C3CCCCC3)cc2)c1	18	530	25000	47	–	–
O=C(O)c1ccc2c(c1)nc(-c1ccc(OCc3cc(C(=O)NCc4ccccc4)ccc3-c3ccc(Cl)cc3)cc1)n2C1CCCCC1	29	1100	22000	20	–	–
CC(=O)Nc1ccc(-c2ccc(Cl)cc2)c(COc2ccc(-c3nc4cc(C(=O)O)ccc4n3C3CCCCC3)cc2)c1	22	1300	23000	18	–	–
O=C(O)c1ccc2c(c1)nc(-c1ccc(OCc3cc(Cl)ccc3-c3cccc(Cl)c3)cc1)n2C1CCCCC1	480	6500	32000	–	–	–
Cc1ncc(COc2ccc(-c3nc4cc(C(=O)O)ccc4n3C3CCCCC3)cc2)c(-c2ccc(Cl)cc2)n1	88	1500	24000	16	–	–
O=C(O)c1ccc2c(c1)nc(-c1ccc(OCc3ccccc3-c3ccc(Cl)cc3)cc1)n2C1CCCCC1	78	3200	35000	11	–	–
CN(C)S(=O)(=O)c1ccc(-c2ccc(Cl)cc2)c(COc2ccc(-c3nc4cc(C(=O)O)ccc4n3C3CCCCC3)cc2)c1	23	660	26000	39	–	–
